ChEMBL document CHEMBL4052819 (2017)
In brackets after ≈: the same amount, converted by molar mass. Non-standard residues stand in square brackets, D forms with d. Residues, ends and D or L forms follow the SMILES beside them. *: point of attachment. Decanoyl = CCCCCCCCCC(=O)*; Heptanoyl = CCCCCCC(=O)*; Dab = NCC[C@H](N)C(=O)O; Cbz = O=C(OCc1ccccc1)*; Bz = O=C(c1ccccc1)*

Assays:
Staphylococcus aureus [1] = experiment: Antibacterial activity against methicillin-resistant Staphylococcus aureus ATCC 43300 after 18 to 20 hrs by broth microdilution method; format: functional
Method in brief: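 Broth microdilution in tryptic soy broth: 2-fold dilutions mixed 1:1 with ~1.5 × 10^5 CFU/mL bacterial suspension in TSB, final 0.5–32 μg/mL, 37 °C for 18–20 h. MIC = lowest concentration with no visible growth. At least three independent experiments, one replicate each.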

Acinetobacter baumannii [2] = experiment: Potentiation of rifampicin-mediated antibacterial activity against Acinetobacter baumannii ATCC 19606 assessed as decrease in rifampicin MIC at 4 ug/ml by checkerboard method relative to control; format: functional, ATCC 19606 = CIP 70.34 = JCM 6841
Staphylococcus aureus [3] = experiment: Antibacterial activity against Staphylococcus aureus ATCC 29213 after 18 to 20 hrs by broth microdilution method; format: functional
Method in brief: (§1)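 Broth microdilution in tryptic soy broth: 2-fold dilutions mixed 1:1 with ~1.5 × 10^5 CFU/mL inoculum, final 0.5–32 μg/mL; 37 °C, 18–20 h. MIC taken as lowest concentration giving no visible growth. At least three independent experiments, one replicate each.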

Enterococcus faecium [4] = experiment: Antibacterial activity against Enterococcus faecium ATCC 19434 after 18 to 20 hrs by broth microdilution method; format: functional; method in brief: as §1
Klebsiella pneumoniae [5] = experiment: Potentiation of rifampicin-mediated antibacterial activity against Klebsiella pneumoniae ATCC 13883 assessed as decrease in rifampicin MIC at 2 ug/ml by checkerboard method relative to control; format: functional
Acinetobacter baumannii [6] = experiment: Antibacterial activity against Acinetobacter baumannii ATCC 19606 after 18 to 20 hrs by broth microdilution method; format: functional; details: ATCC 19606 = CIP 70.34 = JCM 6841
Klebsiella pneumoniae [7] = experiment: Antibacterial activity against Klebsiella pneumoniae ATCC 13883 after 18 to 20 hrs by broth microdilution method; format: functional
Pseudomonas aeruginosa [8] = experiment: Antibacterial activity against Pseudomonas aeruginosa ATCC 27853 after 18 to 20 hrs by broth microdilution method; format: functional; method in brief: as §1
Escherichia coli [9] = experiment: Antibacterial activity against Escherichia coli ATCC 25922 after 18 to 20 hrs by broth microdilution method; format: functional; method in brief: as §1
Acinetobacter baumannii [10] = experiment: Potentiation of rifampicin-mediated antibacterial activity against Acinetobacter baumannii ATCC 19606 assessed as rifampicin MIC at 2 ug/ml by checkerboard method (reference value: 16 ug/ml); format: functional; details: ATCC 19606 = CIP 70.34 = JCM 6841
Klebsiella pneumoniae [11] = experiment: Potentiation of rifampicin-mediated antibacterial activity against Klebsiella pneumoniae ATCC 13883 assessed as rifampicin MIC at 2 ug/ml by checkerboard method (reference value: 16 ug/ml); format: functional
Enterococcus faecium [12] = experiment: Bactericidal activity against Enterococcus faecium ATCC 19434; format: functional; details: read-out: MBC99.9
Method in brief: (§2)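 MBC from MIC plates at end point: 50 μL from each well with no visible growth plated on tryptic soy agar and counted. MBC taken as lowest concentration giving ≥99.9% fall in viable count relative to initial inoculum. Three independent experiments, one replicate each.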

Acinetobacter baumannii [13] = experiment: Bactericidal activity against Acinetobacter baumannii ATCC 19606; format: functional; details: ATCC 19606 = CIP 70.34 = JCM 6841, read-out: MBC99.9; method in brief: as §2
Pseudomonas aeruginosa [14] = experiment: Bactericidal activity against Pseudomonas aeruginosa ATCC 27853; format: functional; details: read-out: MBC99.9; method in brief: as §2
Staphylococcus aureus [15] = experiment: Antibacterial activity against Staphylococcus aureus ATCC 29213 after 18 to 20 hrs in presence of 95% serum by broth microdilution method; format: functional
Method in brief: (§3)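 Same microdilution with human serum as medium: compound 2-fold diluted in 100% serum, mixed 1:1 with 90% serum holding ~1.5 × 10^5 CFU/mL, giving 95% serum and final 0.5–64 μg/mL. MIC read as no visible growth after incubation as for the broth test.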

Staphylococcus aureus [16] = experiment: Bactericidal activity against methicillin-resistant Staphylococcus aureus ATCC 43300; format: functional; details: read-out: MBC99.9
Method in brief: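 MBC taken at the end of the MIC test: 50 μL from each well without visible growth plated on tryptic soy agar. MBC = lowest concentration giving ≥99.9% reduction in viable cells relative to the initial inoculum. Three independent experiments, one replicate each.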

Klebsiella pneumoniae [17] = experiment: Bactericidal activity against Klebsiella pneumoniae ATCC 13883; format: functional; details: read-out: MBC99.9; method in brief: as §2
Escherichia coli [18] = experiment: Bactericidal activity against Escherichia coli ATCC 25922; format: functional; details: read-out: MBC99.9; method in brief: as §2
Staphylococcus aureus [19] = experiment: Bactericidal activity against Staphylococcus aureus ATCC 29213; format: functional; details: read-out: MBC99.9; method in brief: as §2
Escherichia coli [20] = experiment: Antibacterial activity against Escherichia coli ATCC 25922 after 18 to 20 hrs in presence of 95% serum by broth microdilution method; format: functional; method in brief: as §3

SMILES	MIC (Staphylococcus aureus [1]) [µg/mL]	fold change (FC) (Acinetobacter baumannii [2])	MIC (Staphylococcus aureus [3]) [µg/mL]	MIC (Enterococcus faecium [4]) [µg/mL]	fold change (FC) (Klebsiella pneumoniae [5])	MIC (Acinetobacter baumannii [6]) [µg/mL]	MIC (Klebsiella pneumoniae [7]) [µg/mL]	MIC (Pseudomonas aeruginosa [8]) [µg/mL]	MIC (Escherichia coli [9]) [µg/mL]	MIC (Acinetobacter baumannii [10]) [µg/mL]	MIC (Klebsiella pneumoniae [11]) [µg/mL]	MBC (Enterococcus faecium [12]) [µg/mL]	MBC (Acinetobacter baumannii [13]) [µg/mL]	MBC (Pseudomonas aeruginosa [14]) [µg/mL]	MIC (Staphylococcus aureus [15]) [µg/mL]	MBC (Staphylococcus aureus [16]) [µg/mL]	MBC (Klebsiella pneumoniae [17]) [µg/mL]	MBC (Escherichia coli [18]) [µg/mL]	MBC (Staphylococcus aureus [19]) [µg/mL]	MIC (Escherichia coli [20]) [µg/mL]
CCCCCCCC(=O)N[C@H](CCCN)C(=O)N[C@H](C(=O)N[C@@H](CCCN)C(=O)N[C@@H](Cc1ccccc1)C(=O)N[C@@H](CC(C)C)C(=O)N[C@@H](CCCN)C(=O)N[C@H](C(=O)N[C@@H](CC(C)C)C(=O)N[C@@H](CO)C(N)=O)C(C)C)[C@@H](C)CC	32 (≈ 27.6 µM)	512 - 1024	> 32	> 32	1024 - 2048	32 (≈ 27.6 µM)	> 32	16 (≈ 13.8 µM)	32 (≈ 27.6 µM)	0.0625	0.0313 to 0.0625									
CC[C@H](C)[C@H](NC(=O)[C@H](CCN)NC(=O)c1ccccc1)C(=O)N[C@@H](CCN)C(=O)N[C@H](Cc1ccccc1)C(=O)N[C@@H](CC(C)C)C(=O)N[C@@H](CCN)C(=O)N[C@@H](C(=O)N[C@@H](CC(C)C)C(=O)N[C@@H](CO)C(N)=O)C(C)C (Bz-[Dab]I[Dab][dF]L[Dab][dV]LS-NH2)	> 32	2048 - 4096	> 32	> 32	4096 - 8192	> 32	> 32	8 to 32 (≈ 7.31 to 29.2 µM)	16 to 32 (≈ 14.6 to 29.2 µM)	0.0312	0.0078									
CC[C@H](C)[C@H](NC(=O)[C@H](CCN)NC(=O)OCc1ccccc1)C(=O)N[C@@H](CCN)C(=O)N[C@H](Cc1ccccc1)C(=O)N[C@@H](CC(C)C)C(=O)N[C@@H](CCN)C(=O)N[C@@H](C(=O)N[C@@H](CC(C)C)C(=O)N[C@@H](CO)C(N)=O)C(C)C (Cbz-[Dab]I[Dab][dF]L[Dab][dV]LS-NH2)	> 32	>=8192	> 32	> 32	4096 - 8192	16 (≈ 14.2 µM)	> 32	16 (≈ 14.2 µM)	8 to 16 (≈ 7.11 to 14.2 µM)	0.0019 to 0.0039	0.0039									
CCCCCCCCCC(=O)N[C@@H](CCN)C(=O)N[C@H](C(=O)N[C@H](C(=O)N[C@H](CC(C)C)C(=O)N[C@@H](CC(C)C)C(=O)N[C@@H](CCN)C(=O)N[C@@H](C(=O)N[C@@H](CC(C)C)C(=O)N[C@@H](CO)C(N)=O)C(C)C)[C@@H](C)O)[C@@H](C)CC (Decanoyl-[Dab]IT[dL]L[Dab][dV]LS-NH2)	> 32	<128	> 32	≥ 32	<8	> 32	> 32	> 32	> 32	> 0.125	> 0.125									
CCCCCCC(=O)N[C@@H](CCN)C(=O)N[C@@H](Cc1ccccc1)C(=O)N[C@@H](CCN)C(=O)N[C@H](Cc1ccccc1)C(=O)N[C@@H](CC(C)C)C(=O)N[C@@H](CCN)C(=O)N[C@H](CC(C)C)C(=O)N[C@@H](CC(C)C)C(=O)N[C@@H](CO)C(N)=O (Heptanoyl-[Dab]F[Dab][dF]L[Dab][dL]LS-NH2)	16 to 32 (≈ 13.9 to 27.8 µM)		16 to 32 (≈ 13.9 to 27.8 µM)	16 (≈ 13.9 µM)		8 (≈ 6.95 µM)	4 (≈ 3.48 µM)	2 to 4 (≈ 1.74 to 3.48 µM)	1 to 4 (≈ 0.869 to 3.48 µM)			32 (≈ 27.8 µM)	8 (≈ 6.95 µM)	8 to 16 (≈ 6.95 to 13.9 µM)	64	32 (≈ 27.8 µM)	8 (≈ 6.95 µM)	32 (≈ 27.8 µM)	16 to 32 (≈ 13.9 to 27.8 µM)	32
